Each block holds one molecule with its values, some of them ahead of it. Active and inactive are the calls of the source. No cut-off for these calls is given here.
Tests used:
Nucleic Acid [1] = assay: Binding affinity to 14mer DNA assessed as change in melting temperature by spectrophotometry; assay type: nucleic-acid assay
Outline: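 Thermal melting of 14-mer oligonucleotide duplexes (HRE or ARE sequence) with and without polyamide, read by UV spectrophotometry in 1 cm quartz cuvettes with a thermostatted holder. Buffer was 10 mM sodium cacodylate, 10 mM KCl, 10 mM MgCl2, 5 mM CaCl2, pH 7.0. ΔTm is taken relative to the free duplex.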

Nucleic Acid [2] = assay: Binding affinity to 5'-GTGCATACGTGGGC-3' sequence of DNA assessed as change in melting temperature by spectrophotometry; assay type: nucleic-acid assay
LNCaP [3] = assay: Inhibition of dihydrotestosterone-induced prostate specific antigen expression in human LNCAP cells at 5 uM by quantitative RT-PCR analysis; assay type: functional
Outline: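 LNCaP cells were induced with 1 nM DHT and PSA mRNA measured by quantitative real-time RT-PCR. Oxime-linked polyamides were given at 5, 1 and 0.1 μM, and unconjugated controls at 5 μM, with DMSO ≤0.1%. Expression was normalized to untreated DHT-induced cells; uninduced and DMSO controls were included.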

Nucleic Acid [4] = assay: Binding affinity to 5'-TTGCAGAACAGCAA-3' sequence of DNA assessed as change in melting temperature by spectrophotometry; assay type: nucleic-acid assay
LNCaP [5] = assay: Cytotoxicity against human LNCAP cells after 48 hrs by WST1 assay; assay type: functional, cell-based
Outline: (§1)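 LNCaP cells were seeded at 10-15 × 10^2 per well and allowed to settle 48 h before polyamide was added as 2× media solutions (DMSO <0.1%). After 48 h exposure, media was replaced and cells recovered 24 h. WST-1 was added for 30 min and A450 read. Wells were corrected for media-only background and normalized to untreated controls.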

LNCaP [6] = assay: Cytotoxicity against human LNCAP cells assessed as cell viability at 0.01 to 30 uM after 48 hrs by WST1 assay; assay type: functional; outline: as §1
LNCaP [7] = assay: Cytotoxicity against human LNCAP cells at 0.02 to 50 uM after 48 hrs by WST1 assay; assay type: functional, cell-based; outline: as §1
U-251 [8] = assay: Cytotoxicity against human U251 cells after 48 hrs by WST1 assay; details: U-251, 48 h
U-251 [9] = assay: Cytotoxicity against human U251 cells at 0.002 to 10 uM after 48 hrs by WST1 assay; assay type: functional, cell-based
Outline: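 U251 cells were plated at 10-15 × 10^2 per well. After 24 h, polyamide was added in 2× media, with a 10–0.002 μM range for the core-less oxime controls. Cells were treated 48 h, then given fresh media for 24 h recovery. WST-1 was read at 450 nm after 30 min, with background correction and normalization to untreated wells.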

U-251 [10] = assay: Inhibition of desferrioxamine-induced VEGF mRNA expression in human U251 cells at 1 uM by quantitative RT-PCR analysis; assay type: functional
Outline: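 In U251 cells, induced VEGF mRNA was quantified by real-time RT-PCR after polyamide at 1, 0.2 and 0.02 μM, with DMSO ≤0.1%. Values were normalized to untreated induced cells; uninduced and DMSO-vehicle controls were run alongside.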

ΔTm (Nucleic Acid [1]): -0.9 °C
SMILES: Cn1cc(NC(=O)c2cc(NC(=O)c3nc(NC(=O)c4cc(NC(=O)[C@H](N)CCNC(=O)c5nc(NC(=O)c6cc(NC(=O)c7cc(NC(=O)c8nccn8C)cn7C)cn6C)cn5C)cn4C)cn3C)cn2C)cc1C(=O)NCCCCCCCN

ΔTm (Nucleic Acid [4]): 11.1 °C
SMILES: Cn1cc(NC(=O)c2cc(NC(=O)c3cc(NC(=O)c4nc(NC(=O)[C@H](N)CCNC(=O)c5cc(NC(=O)c6cc(NC(=O)c7cc(NC(=O)c8nccn8C)cn7C)cn6C)cn5C)cn4C)cn3C)cn2C)cc1C(=O)NCCCNC(=O)c1cccc(C(=O)O)c1
IC50 (LNCaP [5]): > 30 µM
Activity (LNCaP [6]): <50%

ΔTm (Nucleic Acid [4]): 14.3 °C
SMILES: Cn1cc(NC(=O)c2cc(NC(=O)c3cc(NC(=O)c4nc(NC(=O)[C@H](N)CCNC(=O)c5cc(NC(=O)c6cc(NC(=O)c7cc(NC(=O)c8nccn8C)cn7C)cn6C)cn5C)cn4C)cn3C)cn2C)cc1C(=O)NCCCCCCCN

ΔTm (Nucleic Acid [2]): 10.6 °C
SMILES: Cn1cc(NC(=O)c2cc(NC(=O)c3nc(NC(=O)c4cc(NC(=O)[C@H](N)CCNC(=O)c5nc(NC(=O)c6cc(NC(=O)c7cc(NC(=O)c8sccc8Cl)cn7C)cn6C)cn5C)cn4C)cn3C)cn2C)cc1C(=O)NCCCON

ΔTm (Nucleic Acid [2]): 11.7 °C
SMILES: CN(CCCNC(=O)c1cccc(C(=O)O)c1)CCCNC(=O)c1cc(NC(=O)c2cc(NC(=O)c3nc(NC(=O)c4cc(NC(=O)[C@H](N)CCNC(=O)c5nc(NC(=O)c6cc(NC(=O)c7cc(NC(=O)c8sccc8Cl)cn7C)cn6C)cn5C)cn4C)cn3C)cn2C)cn1C
inhibition (U-251 [10]): Active

Continued, molecule first:

SMILES: CN(CCCNC(=O)c1cccc(C(=O)O)c1)CCCNC(=O)c1cc(NC(=O)c2cc(NC(=O)c3cc(NC(=O)c4nc(NC(=O)[C@H](N)CCNC(=O)c5nc(NC(=O)c6cc(NC(=O)c7nc(NC(=O)c8nccn8C)cn7C)cn6C)cn5C)cn4C)cn3C)cn2C)cn1C
ΔTm (Nucleic Acid [1]): 0.9 °C

SMILES: CN(C)CCCNC(=O)CCNC(=O)c1cc(NC(=O)c2cc(NC(=O)c3nc(NC(=O)c4cc(NC(=O)[C@H](N)CCNC(=O)c5nc(NC(=O)c6cc(NC(=O)c7cc(NC(=O)c8sccc8Cl)cn7C)cn6C)cn5C)cn4C)cn3C)cn2C)cn1C
ΔTm (Nucleic Acid [2]): 12.4 °C

SMILES: Cn1cc(NC(=O)c2cc(NC(=O)c3nc(NC(=O)c4cc(NC(=O)[C@H](N)CCNC(=O)c5nc(NC(=O)c6cc(NC(=O)c7cc(NC(=O)c8sccc8Cl)cn7C)cn6C)cn5C)cn4C)cn3C)cn2C)cc1C(=O)NCCCCCCCN
ΔTm (Nucleic Acid [2]): 12.7 °C

SMILES: CN(CCCN)CCCNC(=O)c1cc(NC(=O)c2cc(NC(=O)c3cc(NC(=O)c4nc(NC(=O)[C@H](N)CCNC(=O)c5nc(NC(=O)c6cc(NC(=O)c7nc(NC(=O)c8nccn8C)cn7C)cn6C)cn5C)cn4C)cn3C)cn2C)cn1C
ΔTm (Nucleic Acid [1]): 3.1 °C

SMILES: Cn1cc(NC(=O)c2cc(NC(=O)c3nc(NC(=O)c4cc(NC(=O)[C@H](N)CCNC(=O)c5nc(NC(=O)c6cc(NC(=O)c7cc(NC(=O)c8nccn8C)cn7C)cn6C)cn5C)cn4C)cn3C)cn2C)cc1C(=O)NCCCON
ΔTm (Nucleic Acid [1]): 2 °C
inhibition at 5 µM (LNCaP [3]): 10%

SMILES: Cn1cc(NC(=O)c2cc(NC(=O)c3nc(NC(=O)c4cc(NC(=O)[C@H](N)CCNC(=O)c5nc(NC(=O)c6cc(NC(=O)c7cc(NC(=O)c8sccc8Cl)cn7C)cn6C)cn5C)cn4C)cn3C)cn2C)cc1C(=O)NCCCN
ΔTm (Nucleic Acid [2]): 13.5 °C

SMILES: Cn1cc(NC(=O)c2cc(NC(=O)c3nc(NC(=O)c4cc(NC(=O)[C@H](N)CCNC(=O)c5nc(NC(=O)c6cc(NC(=O)c7cc(NC(=O)c8sccc8Cl)cn7C)cn6C)cn5C)cn4C)cn3C)cn2C)cc1C(=O)NCCCNC(=O)c1cccc(C(=O)O)c1
ΔTm (Nucleic Acid [2]): 9.5 °C

SMILES: CN(C)CCCNC(=O)CCNC(=O)c1cc(NC(=O)c2cc(NC(=O)c3cc(NC(=O)c4nc(NC(=O)[C@H](N)CCNC(=O)c5cc(NC(=O)c6cc(NC(=O)c7cc(NC(=O)c8nccn8C)cn7C)cn6C)cn5C)cn4C)cn3C)cn2C)cn1C
ΔTm (Nucleic Acid [4]): 14.3 °C

SMILES: CN(CCCN)CCCNC(=O)c1cc(NC(=O)c2cc(NC(=O)c3cc(NC(=O)c4nc(NC(=O)[C@H](N)CCNC(=O)c5cc(NC(=O)c6cc(NC(=O)c7cc(NC(=O)c8nccn8C)cn7C)cn6C)cn5C)cn4C)cn3C)cn2C)cn1C
ΔTm (Nucleic Acid [4]): 17.3 °C

SMILES: NCCCO/N=C\c1ccc(F)cc1
IC50 (LNCaP [5]): > 50 µM
Activity (LNCaP [7]): inactive
IC50 (U-251 [8]): > 10 µM
Activity (U-251 [9]): inactive

SMILES: CN(CCCN)CCCNC(=O)c1cc(NC(=O)c2cc(NC(=O)c3nc(NC(=O)c4cc(NC(=O)[C@H](N)CCNC(=O)c5nc(NC(=O)c6cc(NC(=O)c7cc(NC(=O)c8sccc8Cl)cn7C)cn6C)cn5C)cn4C)cn3C)cn2C)cn1C
ΔTm (Nucleic Acid [2]): 14.8 °C
